# In ChEMBL document CHEMBL4308856, “Novel 5-(quinuclidin-3-ylmethyl)-1,2,4-oxadiazoles to investigate the activation of the α7 nicotinic acetylcholine receptor subtype: Synthesis and electrophysiological evaluation” (Eur J Med Chem, 2018):
# Calls of active or inactive are those of the source. The calls are words filed in the database; no cut-off is given here.
# Columns and labels:
# Type in all cases: cell-based
# [1] = target: T1, Neuronal acetylcholine receptor subunit alpha-7 (Homo sapiens, UniProt P36544); test: (§1) Ratio of partial agonist activity at human alpha7 nAChR expressed in Xenopus laevis oocytes assessed as increase in peak current amplitude relative to ACh to partial agonist activity at human alpha7 nAChR expressed in Xenopus laevis oocytes assessed as increase in net charge relative to ACh
# T1 sequence (P36544 whole entry, the tested form may be a part): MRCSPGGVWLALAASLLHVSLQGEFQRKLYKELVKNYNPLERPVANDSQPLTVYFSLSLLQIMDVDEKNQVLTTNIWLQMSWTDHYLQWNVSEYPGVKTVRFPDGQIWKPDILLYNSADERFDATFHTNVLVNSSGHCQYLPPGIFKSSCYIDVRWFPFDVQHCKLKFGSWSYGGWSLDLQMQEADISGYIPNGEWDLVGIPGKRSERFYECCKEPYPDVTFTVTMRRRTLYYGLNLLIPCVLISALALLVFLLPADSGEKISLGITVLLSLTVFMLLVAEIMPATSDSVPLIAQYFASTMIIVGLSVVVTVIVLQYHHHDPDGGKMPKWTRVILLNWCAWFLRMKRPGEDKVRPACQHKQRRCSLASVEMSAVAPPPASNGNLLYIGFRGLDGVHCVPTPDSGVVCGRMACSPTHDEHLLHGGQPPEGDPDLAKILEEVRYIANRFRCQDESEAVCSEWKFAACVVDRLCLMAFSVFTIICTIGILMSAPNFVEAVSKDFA
# Procedure, shortened: (§2)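 Human α7 nAChR expressed in Xenopus laevis oocytes, two-electrode voltage clamp at −60 mV with 3 M KCl electrodes. Ringer's with atropine, pH 7.2, perfused at 2 mL/min. Compound was applied at 30 μM for 12 s with a 181 s washout. Peak current and net charge were each normalized to the mean of two prior 60 μM ACh controls in the same oocyte; the peak/net-charge ratio was taken. Mean ± SEM, at least four oocytes.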
# [2] = target: T1, Neuronal acetylcholine receptor subunit alpha-7; test: (§3) Partial agonist activity at human alpha7 nAChR expressed in Xenopus laevis oocytes assessed as increase in net charge at 30 uM at -60 mV holding potential treated for 12 secs followed by compound washout for 181 secs by whole cell two electrode voltage-clamp assay relative to ACh; procedure, shortened: as §2
# [3] = target: T1, Neuronal acetylcholine receptor subunit alpha-7; test: as §1, with “of Silent” for “of partial”, “in net charge in presence of type 2 PAM PNU-120596” for “in peak current amplitude”
# Procedure, shortened: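 PNU effectiveness: net-charge response of human α7 nAChR (Xenopus oocytes, −60 mV clamp) to compound co-applied with 10 μM PNU-120596, divided by the response to compound alone. Both responses were normalized to 60 μM ACh controls, with 12 s applications and 181 s washout.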
# [4] = target: T1, Neuronal acetylcholine receptor subunit alpha-7; test: Partial agonist activity at human alpha7 nAChR expressed in Xenopus laevis oocytes assessed as increase in peak current amplitude at 30 uM at -60 mV holding potential treated for 12 secs followed by compound washout for 181 secs by whole cell two electrode voltage-clamp assay relative to ACh; procedure, shortened: as §2
# [5] = target: T1, Neuronal acetylcholine receptor subunit alpha-7; test: as §3, with “Silent agonist activity” for “Partial agonist activity”, “181 secs in presence of type 2 PAM PNU-120596 by whole” for “181 secs by whole”
# Procedure, shortened: (§4)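 α7 (human) expressed in Xenopus oocytes, voltage-clamped at −60 mV, Ringer's pH 7.2 with atropine at 2 mL/min. Compound (3, 10 or 30 μM) was co-applied with PNU-120596 for 12 s, then washed out for 181 s. Net charge was expressed relative to the mean of two preceding 60 μM ACh control responses in the same oocyte. Mean ± SEM, at least four oocytes.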
# [6] = target: T2, Neuronal acetylcholine receptor; alpha3/beta4 (Homo sapiens) (UniProt P30926+P32297); test: Antagonist activity at human alpha3beta4 nAChR expressed in Xenopus laevis oocytes assessed as inhibition of post-control Ach-induced channel activation at 30 uM at -60 mV holding potential treated for 6 secs followed by compound washout for 241 secs by whole cell two electrode voltage-clamp assay
# [7] = target: T1, Neuronal acetylcholine receptor subunit alpha-7; test: (§5) Antagonist activity at human alpha7 nAChR expressed in Xenopus laevis oocytes assessed as Ach-induced response by measuring residual activity at 30 uM at -60 mV holding potential treated for 12 secs followed by compound washout for 181 secs by whole cell two electrode voltage-clamp assay (Rvb =60%)
# [8] = target: T2, Neuronal acetylcholine receptor; alpha3/beta4 (Homo sapiens); test: Antagonist activity at human alpha3beta4 nAChR expressed in Xenopus laevis oocytes assessed as inhibition of Ach-induced channel activation at 30 uM at -60 mV holding potential treated for 6 secs followed by compound washout for 241 secs by whole cell two electrode voltage-clamp assay
# [9] = target: T1, Neuronal acetylcholine receptor subunit alpha-7; test: as §5, with “assessed as inhibition of post control Ach-induced response” for “assessed as Ach-induced response”
# [10] = target: T1, Neuronal acetylcholine receptor subunit alpha-7; test: Partial agonist activity at human alpha7 nAChR expressed in Xenopus laevis oocytes at -60 mV holding potential treated for 12 secs followed by compound washout for 181 secs by whole cell two electrode voltage-clamp assay relative to ACh
# [11] = target: T1, Neuronal acetylcholine receptor subunit alpha-7; test: (§6) Silent agonist activity at human alpha7 nAChR expressed in Xenopus laevis oocytes assessed as increase in net charge at 3 uM at -60 mV holding potential treated for 12 secs followed by compound washout for 181 secs in presence of type 2 PAM PNU-120596 by whole cell two electrode voltage-clamp assay relative to ACh; procedure, shortened: as §4
# [12] = target: T1, Neuronal acetylcholine receptor subunit alpha-7; test: as §6, with “10” for “3”; procedure, shortened: as §4
# [13] = target: T1, Neuronal acetylcholine receptor subunit alpha-7; test: Partial agonist activity at human alpha7 nAChR expressed in Xenopus laevis oocytes assessed as increase in net charge at 3 uM at -60 mV holding potential treated for 12 secs followed by compound washout for 181 secs by whole cell two electrode voltage-clamp assay relative to ACh
# Procedure, shortened: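 Human α7 nAChR in Xenopus oocytes under two-electrode voltage clamp at −60 mV, perfused with Ringer's (pH 7.2, atropine) at 2 mL/min. Compound was given alone at 3 μM as a 12 s application followed by 181 s washout. Net-charge response was normalized to the average of two initial 60 μM ACh controls from the same oocyte.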
# [14] = target: T1, Neuronal acetylcholine receptor subunit alpha-7; test: as §6, with “3 to 10” for “3”; procedure, shortened: as §4
SMILES,Ratio [1],fold change (FC) [2],Ratio [3],fold change (FC) [4],fold change (FC) [5],inhibition [6],Activity [7],inhibition [8],Activity [9],EC50 [10],fold change (FC) [11],Activity [11],Activity [12],fold change (FC) [13],Activity [14],fold change (FC) [14]
COc1cccc(-c2noc(CC3CN4CCC3CC4)n2)c1 (configuration not stated),2.77,0.511,2,1.42,1,,,,,,,,,,,
C[N+]12CCC(CC1)C(Cc1nc(-c3ccccc3)no1)C2 (configuration not stated),0.62,0.112,21,0.069,2.4,,,,,,,,,,,
C[N+]12CCC(CC1)C(Cc1nc(-c3cccc(F)c3)no1)C2 (configuration not stated),1.06,0.063,5,0.067,0.3,,,,,,,,,,,
Cc1cccc(-c2noc(CC3CN4CCC3CC4)n2)c1 (configuration not stated),4.85,0.434,178,2.11,77.3,,,,,,,,,,,
C[N+]12CCC(CC1)C(Cc1nc(-c3cccc(C(F)(F)F)c3)no1)C2 (configuration not stated),2.2,0.035,3,0.077,0.1,inactive,10%,Active,60%,,,,,,,
C[N+]12CCC(CC1)C(Cc1nc(-c3cccc(Cl)c3)no1)C2 (configuration not stated),1.94,0.151,5,0.293,0.7,,,,,,,,,,,
Ic1cccc(-c2noc(CC3CN4CCC3CC4)n2)c1 (configuration not stated),4.94,0.245,2,1.21,0.5,,,,,,,,,,,
C[N+]12CCC(CC1)C(Cc1nc(-c3cccs3)no1)C2 (configuration not stated),0.81,0.127,2,0.103,0.2,,,,,,,,,,,
FC(F)(F)c1cccc(-c2noc(CC3CN4CCC3CC4)n2)c1 (configuration not stated),2.62,0.055,2,0.144,0.1,,,,,,,,,,,
c1csc(-c2noc(CC3CN4CCC3CC4)n2)c1 (configuration not stated),4.06,0.508,10,2.06,5,,,,,< 30 µM,13.4,,,,,
C[N+]12CCC(CC1)C(Cc1nc(-c3cccc(Br)c3)no1)C2 (configuration not stated),2.49,0.177,2,0.44,0.3,,,,,,,,,,,
Brc1cccc(-c2noc(CC3CN4CCC3CC4)n2)c1 (configuration not stated),3.36,0.274,2,0.92,0.5,,,,,,,,,,,
Cc1noc(CC2CN3CCC2CC3)n1 (configuration not stated),0.62,0.042,121,0.026,5.1,,,,,,,inactive,inactive,,,
Clc1cccc(-c2noc(CC3CN4CCC3CC4)n2)c1 (configuration not stated),3.76,0.32,2,1.2,0.6,,,,,,,,,,,
c1coc(-c2noc(CC3CN4CCC3CC4)n2)c1 (configuration not stated),3.73,0.575,56,2.14,32.3,,,,,< 30 µM,,,,0.15,,
c1cc(-c2noc(CC3CN4CCC3CC4)n2)ccn1 (configuration not stated),0.79,0.703,36,0.553,25.5,,,,,,,,,,,
C[N+]12CCC(CC1)C(Cc1nc(-c3ccncc3)no1)C2 (configuration not stated),0.72,0.047,55,0.034,2.6,,,,,,,,,,,
COc1ccc(-c2noc(CC3C[N+]4(C)CCC3CC4)n2)cc1 (configuration not stated),0.68,0.075,29,0.051,2.2,,,,,,,,,,Active,
Cc1cccc(-c2noc(CC3C[N+]4(C)CCC3CC4)n2)c1 (configuration not stated),1.03,0.077,16,0.079,1.2,,,,,,,,inactive,,,10.9
COc1cccc(-c2noc(CC3C[N+]4(C)CCC3CC4)n2)c1 (configuration not stated),0.92,0.129,14,0.119,1.8,,,,,,,,,,,
COc1ccc(-c2noc(CC3CN4CCC3CC4)n2)cc1 (configuration not stated),4.93,0.401,4,1.98,1.6,,,,,< 30 µM,4.4,,,,,
Fc1cccc(-c2noc(CC3CN4CCC3CC4)n2)c1 (configuration not stated),4.47,0.458,2,2.05,0.9,,,,,,,,,,,
Cc1noc(CC2C[N+]3(C)CCC2CC3)n1 (configuration not stated),3,0.001,100,0.003,0.1,,,,,,,,,,,
C[N+]12CCC(CC1)C(Cc1nc(-c3cccnc3)no1)C2 (configuration not stated),0.48,0.048,81,0.023,3.9,,,,,,,,,,,
c1ccc(-c2noc(CC3CN4CCC3CC4)n2)cc1 (configuration not stated),2.16,0.602,3,1.3,1.7,,,,,< 30 µM,17.4,,,,,
c1cncc(-c2noc(CC3CN4CCC3CC4)n2)c1 (configuration not stated),1.8,0.483,28,0.867,13.7,,,,,,,,,,,
C[N+]12CCC(CC1)C(Cc1nc(-c3ccco3)no1)C2 (configuration not stated),0.71,0.014,1990,0.01,27.9,,,,,,,,,,,
C[N+]12CCC(CC1)C(Cc1nc(-c3cccc(I)c3)no1)C2 (configuration not stated),3.62,0.239,1,0.866,0.3,,,,,,,,,,,
